Calls of active or inactive are those of the source. The rule behind the calls is not given here.
Key:
[1] = Displacement of [3H]DTG from sigma2 receptor in rat liver membranes incubated for 120 mins by scintillation counting method in presence of pentazocine; type: cell membranes, Membrane
Outline: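 σ2 binding on rat liver membranes using the nonselective radioligand [3H]-DTG. […] Nonspecific binding defined with 10 µM unlabelled DTG. Affinity reported as Ki.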

[2] = molecular target: T1, Glutamate NMDA receptor; GRIN1/GRIN2A (Homo sapiens, UniProt Q05586+Q12879); assay: Antagonist activity against NR1-1a/NR2A NMDA receptor (unknown origin) expressed in mouse recombinant L(tk-) cells assessed as inhibition of glycine and glutamate induced excitotoxicity incubated for 12 hrs by LDH assay; type: cell-based
Outline: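 Mouse fibroblast L(tk-) cells stably carrying a dexamethasone-inducible vector encoding GluN1a and GluN2A. Receptor expression was induced with dexamethasone in the presence of ketamine to limit cell damage. Cells were exposed to (S)-glutamate, glycine and a range of test concentrations for 12 h. Cell death was read as LDH released from lysed cells, measured by formazan dye formation.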

[3] = Displacement of [3H]MK801 from NMDA receptor PCP binding site in guinea pig brain cortex membranes incubated for 120 mins by scintillation counting method; type: cell membranes, Cavia porcellus
[4] = molecular target: Sigma non-opioid intracellular receptor 1 (Cavia porcellus, UniProt Q60492); assay: Displacement of [3H]-(+)-pentazocine from sigma 1 receptor in guinea pig brain membranes incubated for 120 mins by scintillation counting method in the presence of pentazocine; type: cell membranes, Membrane
Mus musculus [5] = assay: Potentiation of morphine-induced antinociception in CD-1 mouse assessed as increase in latency time at 50 mg/kg, sc dosed 30 mins before morphine injection and measured 60 mins post morphine injection by hot plate test; type: functional, organism-based
Mus musculus [6] = assay: Antinociceptive activity in CD-1 mouse assessed as increase in latency time at 50 mg/kg, sc incubated for 30 mins by hot plate test; type: functional, organism-based
Outline: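 Hot plate test in mice with test compound given alone s.c. at doses up to 50 mg/kg. Reaction latency read out as %MPE.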

Mus musculus [7] = assay: Potentiation of morphine-induced antinociception in CD-1 mouse assessed as increase in latency time at 30 mg/kg, sc dosed 30 mins before morphine injection and measured 30 to 90 mins post morphine injection by hot plate test; type: functional, organism-based
[8] = Selectivity index, ratio of Ki for sigma2 receptor in rat liver membranes to Ki for sigma 1 receptor in guinea pig brain membranes; type: cell membranes
[9] = molecular target: T1, Glutamate NMDA receptor; GRIN1/GRIN2A; assay: Binding affinity to NMDA receptor (unknown origin); type: protein-complex assay
Outline: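 PCP site of the NMDA receptor in pig brain cortex membranes. Competition binding against [3H]-(+)-MK-801. Nonspecific binding was defined with a large excess of unlabelled (+)-MK-801. Values are reported as Ki.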

T1 sequence (Q12879 whole entry, other chains not shown): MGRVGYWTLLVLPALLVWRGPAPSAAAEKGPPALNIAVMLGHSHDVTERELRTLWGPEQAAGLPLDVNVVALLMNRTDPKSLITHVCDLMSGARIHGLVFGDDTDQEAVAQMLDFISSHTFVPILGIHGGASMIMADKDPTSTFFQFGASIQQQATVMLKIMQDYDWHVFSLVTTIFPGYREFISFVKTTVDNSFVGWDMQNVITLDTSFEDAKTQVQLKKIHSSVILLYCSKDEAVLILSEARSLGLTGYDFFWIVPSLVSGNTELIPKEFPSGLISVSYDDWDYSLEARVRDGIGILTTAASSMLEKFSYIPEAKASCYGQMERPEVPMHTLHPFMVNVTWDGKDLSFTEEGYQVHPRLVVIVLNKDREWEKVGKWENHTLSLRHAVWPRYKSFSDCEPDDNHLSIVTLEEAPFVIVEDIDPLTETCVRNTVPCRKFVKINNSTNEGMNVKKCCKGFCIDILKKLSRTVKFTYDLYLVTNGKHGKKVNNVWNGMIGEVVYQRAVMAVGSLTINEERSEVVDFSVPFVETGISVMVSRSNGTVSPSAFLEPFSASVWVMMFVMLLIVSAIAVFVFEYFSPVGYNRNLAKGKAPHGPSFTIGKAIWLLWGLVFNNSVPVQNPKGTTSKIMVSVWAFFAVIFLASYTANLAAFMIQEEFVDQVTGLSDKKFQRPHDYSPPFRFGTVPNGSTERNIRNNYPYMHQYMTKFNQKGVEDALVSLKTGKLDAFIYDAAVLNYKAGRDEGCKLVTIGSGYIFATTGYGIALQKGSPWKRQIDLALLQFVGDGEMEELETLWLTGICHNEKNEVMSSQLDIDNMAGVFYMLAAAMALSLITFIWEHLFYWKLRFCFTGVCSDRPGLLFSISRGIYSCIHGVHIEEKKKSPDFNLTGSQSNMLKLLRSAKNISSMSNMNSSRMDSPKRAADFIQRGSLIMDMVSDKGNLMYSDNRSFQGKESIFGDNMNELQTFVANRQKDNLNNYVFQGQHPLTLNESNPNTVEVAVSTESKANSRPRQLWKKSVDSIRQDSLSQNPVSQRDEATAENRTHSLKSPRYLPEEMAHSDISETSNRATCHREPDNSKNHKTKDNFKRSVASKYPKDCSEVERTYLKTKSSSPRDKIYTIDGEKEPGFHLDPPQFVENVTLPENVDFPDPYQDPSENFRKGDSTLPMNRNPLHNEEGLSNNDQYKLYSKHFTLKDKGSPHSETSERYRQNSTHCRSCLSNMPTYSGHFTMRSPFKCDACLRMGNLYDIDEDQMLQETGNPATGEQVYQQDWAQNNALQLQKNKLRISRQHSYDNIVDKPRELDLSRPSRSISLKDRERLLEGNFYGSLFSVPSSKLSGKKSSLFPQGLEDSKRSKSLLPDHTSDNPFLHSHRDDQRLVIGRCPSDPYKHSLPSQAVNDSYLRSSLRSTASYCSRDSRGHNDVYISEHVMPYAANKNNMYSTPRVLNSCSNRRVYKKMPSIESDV
Sequence of Sigma non-opioid intracellular receptor 1 (Q60492 whole entry): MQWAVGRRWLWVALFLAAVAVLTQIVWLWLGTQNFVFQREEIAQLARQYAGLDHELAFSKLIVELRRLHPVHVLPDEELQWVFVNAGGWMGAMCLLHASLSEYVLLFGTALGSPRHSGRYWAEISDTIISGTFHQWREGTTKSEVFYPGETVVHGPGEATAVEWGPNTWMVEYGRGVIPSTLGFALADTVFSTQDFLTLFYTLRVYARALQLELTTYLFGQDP

| SMILES | Ki [1] | Ki [3] | Ki [4] | other results |
| --- | --- | --- | --- | --- |
| NCC1COCC(c2ccccc2)(c2ccccc2)O1 (stereo not given) | 5.8 µM | 0.712 µM | > 10 µM | IC50 [2]: 0.0242 µM |
| NCCC1COCC(c2ccccc2)(c2ccccc2)O1 (stereo not given) | > 10 µM | > 10 µM | > 10 µM | – |
| NCC1COC(c2ccccc2)(c2ccccc2)CO1 (stereo not given) | > 10 µM | > 10 µM | 1.4 µM | – |
| NCCC1COC(c2ccccc2)(c2ccccc2)CO1 (stereo not given) | > 10 µM | > 10 µM | > 10 µM | – |
| c1ccc(CNCC2COCC(c3ccccc3)(c3ccccc3)O2)cc1 (stereo not given) | 1.6 µM | > 10 µM | 4.9 µM | – |
| c1ccc(CNCCC2COCC(c3ccccc3)(c3ccccc3)O2)cc1 (stereo not given) | > 10 µM | > 10 µM | 0.502 µM | – |
| c1ccc(CNCC2COC(c3ccccc3)(c3ccccc3)CO2)cc1 (stereo not given) | 1 µM | > 10 µM | 0.00737 µM | Activity (Mus musculus [5]): Active; Activity (Mus musculus [6]): inactive; Activity (Mus musculus [7]): inactive; Ratio Ki [8]: 136 |
| c1ccc(CNCCC2COC(c3ccccc3)(c3ccccc3)CO2)cc1 (stereo not given) | 0.841 µM | > 10 µM | 0.297 µM | – |
| c1ccc(CNCC2CCOC(c3ccccc3)(c3ccccc3)O2)cc1 (stereo not given) | 0.111 µM | > 10 µM | 3 µM | – |
| NC[C@@H]1COC[C@H](c2ccccc2)O1 (racemic) | > 10 µM | > 10 µM | > 10 µM | – |
| NC[C@H]1COC[C@H](c2ccccc2)O1 (racemic) | > 10 µM | > 10 µM | > 10 µM | – |
| CC[C@]1(c2ccccc2)COC[C@@H](CN)O1 (racemic) | > 10 µM | > 10 µM | > 10 µM | – |
| CC[C@]1(c2ccccc2)COC[C@H](CN)O1 (racemic) | > 10 µM | > 10 µM | > 10 µM | – |
| NC[C@@H]1COC[C@@](c2ccccc2)(C2CCCCC2)O1 (racemic) | > 10 µM | 0.893 µM | > 10 µM | IC50 [2]: 0.0712 µM |
| NC[C@H]1COC[C@@](c2ccccc2)(C2CCCCC2)O1 (racemic) | 2.5 µM | 0.413 µM | > 10 µM | IC50 [2]: 0.0177 µM |
| NC[C@@H]1CO[C@H](c2ccccc2)CO1 (racemic) | > 10 µM | > 10 µM | > 10 µM | – |

| SMILES | Ki [1] | Ki [3] | Ki [4] | other results |
| --- | --- | --- | --- | --- |
| NC[C@H]1CO[C@H](c2ccccc2)CO1 (racemic) | > 10 µM | > 10 µM | > 10 µM | – |
| c1ccc(CNC[C@@H]2COC[C@H](c3ccccc3)O2)cc1 (racemic) | > 10 µM | > 10 µM | 0.155 µM | – |
| c1ccc(CNC[C@H]2COC[C@H](c3ccccc3)O2)cc1 (racemic) | 4.3 µM | > 10 µM | 0.542 µM | – |
| CC[C@]1(c2ccccc2)COC[C@@H](CNCc2ccccc2)O1 (racemic) | > 10 µM | > 10 µM | 0.543 µM | – |
| CC[C@]1(c2ccccc2)COC[C@H](CNCc2ccccc2)O1 (racemic) | > 10 µM | > 10 µM | 0.607 µM | – |
| c1ccc(CNC[C@@H]2COC[C@@](c3ccccc3)(C3CCCCC3)O2)cc1 (racemic) | 4.9 µM | > 10 µM | 1.5 µM | – |
| c1ccc(CNC[C@H]2COC[C@@](c3ccccc3)(C3CCCCC3)O2)cc1 (racemic) | > 10 µM | > 10 µM | 2.7 µM | – |
| c1ccc(CNC[C@@H]2CO[C@H](c3ccccc3)CO2)cc1 (racemic) | 0.698 µM | > 10 µM | 0.192 µM | – |
| c1ccc(CNC[C@@H]2CO[C@@H](c3ccccc3)CO2)cc1 (racemic) | > 10 µM | > 10 µM | 0.037 µM | Ratio Ki [8]: > 270 |
| c1ccc(CNC[C@@H]2CCO[C@H](c3ccccc3)O2)cc1 (racemic) | 0.174 µM | > 10 µM | 0.314 µM | – |
| c1ccc(C2(c3ccccc3)OC[C@H]([C@@H]3CCCCN3)O2)cc1 [DEXOXADROL] | – | – | – | Ki [9]: […]; IC50 [2]: 0.0097 µM |
| Cc1ccccc1NC(=N)Nc1ccccc1C [DITOLYLGUANIDINE] | 0.064 µM | – | – | – |
| CN[C@]1(c2ccccc2Cl)CCCCC1=O [ESKETAMINE] | – | 0.419 µM | – | IC50 [2]: 0.0114 µM |
| CC[C@]1(c2ccccc2)OC[C@H]([C@@H]2CCCCN2)O1 [ETOXADROL] | – | 0.022 µM | – | Ki [9]: 0.022 µM |
| c1ccc(C2(N3CCCCC3)CCCCC2)cc1 [PHENCYCLIDINE] | – | 0.028 µM | – | IC50 [2]: 0.0118 µM |
